Laboratory results taken from ChEMBL document CHEMBL4689842, “EUbOPEN Chemogenomics Library wave 1” (2021).

Legend:
Type in all cases: toxicity, cell-based
Fibroblast [1] = experiment: Incucyte cell viability with human fibroblast; conditions: 10 µM, compound concentration 10 uM; also: filed as whole numbers so only -1 and 0 and 1 occur
Fibroblast [2] = experiment: Multiplex assay against human fibroblast
Procedure, shortened: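 Live cells were stained at seeding with Hoechst33342, BioTracker Green Microtubule Cytoskeleton Dye, MitoTracker Red and Annexin V Alexa Fluor 680, then imaged on a CQ1 microscope at 37°C and 5% CO2 after compound addition. CellPathfinder machine-learning gating split cells into Hoechst high-intensity objects or normal cells. Normal cells were split into healthy, pyknosed or fragmented nuclei, and pyknosed cells into mitotic or apoptotic. Tubulin, mitochondrial-mass and membrane-permeability phenotypes are per cents of healthy-nucleus cells.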

HEK-293T = experiment: Incucyte cell viability with HEK293T; conditions: human, 10 µM, compound concentration 10 uM; also: filed as whole numbers so only -1 and 0 and 1 occur
U2OS = experiment: Incucyte cell viability with U2OS; conditions: human, 10 µM, compound concentration 10 uM; also: filed as whole numbers so only -1 and 0 and 1 occur
[3] = 6 h, replicate number 1, timepoint 6 hours
[4] = 12 h, replicate number 1, timepoint 12 hours
[5] = 18 h, replicate number 1, timepoint 18 hours
[6] = 24 h, replicate number 1, timepoint 24 hours
[7] = 12 h, 1 µM, compound concentration 1 uM, replicate 1
[8] = 12 h, 1 µM, compound concentration 1 uM, replicate 2
[9] = 12 h, 10 µM, compound concentration 10 uM, replicate 1
[10] = 12 h, 10 µM, compound concentration 10 uM, replicate 2
[11] = 24 h, 1 µM, compound concentration 1 uM, replicate 1
[12] = 24 h, 1 µM, compound concentration 1 uM, replicate 2
[13] = 24 h, 10 µM, compound concentration 10 uM, replicate 1
[14] = 24 h, 10 µM, compound concentration 10 uM, replicate 2
[15] = 48 h, 1 µM, compound concentration 1 uM, replicate 1
[16] = 48 h, 1 µM, compound concentration 1 uM, replicate 2
[17] = 48 h, 10 µM, compound concentration 10 uM, replicate 1
[18] = 48 h, 10 µM, compound concentration 10 uM, replicate 2

## Cc1nc(Cc2cccc(C(F)(F)F)c2)sc1-c1ccc(C(N)=O)nc1 [TP-024n]
Fibroblast [1]; [3]
  Growth Rate: 0
Fibroblast [1]; [4]
  Growth Rate: 0
Fibroblast [1]; [5]
  Growth Rate: 0
Fibroblast [1]; [6]
  Growth Rate: 0
Fibroblast [2]; [7]
  Population Apoptotic (%): 59%
  Population Fragmented Nuclei (%): 16%
  Population Healthy Nuclei (%): 45%
  Population Hoechst High Intensity Objects (%): 11%
  Population Membrane Permeable-Phenotype (%): 23%
  Population Mitochondria Different-Phenotype (%): 3%
  Population Mitotic Cells (%): 40%
  Population Normal (%): 88%
  Population Pyknosed Nuclei (%): 37%
  Population Tubulin-Different-Phenotype (%): 33%
  Total Cell Count: 125
Fibroblast [2]; [8]
  Population Apoptotic (%): 50%
  Population Fragmented Nuclei (%): 0%
  Population Healthy Nuclei (%): 94%
  Population Membrane Permeable-Phenotype (%): 2%
  Population Mitochondria Different-Phenotype (%): 18%
  Population Mitotic Cells (%): 50%
  Population Pyknosed Nuclei (%): 5%
  Population Tubulin-Different-Phenotype (%): 16%
  Total Cell Count: 130
Fibroblast [2]; [9]
  Population Apoptotic (%): 63%
  Population Fragmented Nuclei (%): 25%
  Population Healthy Nuclei (%): 37%
  Population Hoechst High Intensity Objects (%): 14%
  Population Membrane Permeable-Phenotype (%): 2%
  Population Mitochondria Different-Phenotype (%): 16%
  Population Mitotic Cells (%): 36%
  Population Normal (%): 86%
  Population Pyknosed Nuclei (%): 36%
  Population Tubulin-Different-Phenotype (%): 67%
  Total Cell Count: 150
Fibroblast [2]; [10]
  Population Apoptotic (%): 66%
  Population Fragmented Nuclei (%): 17%
  Population Healthy Nuclei (%): 67%
  Population Hoechst High Intensity Objects (%): 4%
  Population Membrane Permeable-Phenotype (%): 9%
  Population Mitochondria Different-Phenotype (%): 21%
  Population Mitotic Cells (%): 33%
  Population Normal (%): 95%
  Population Pyknosed Nuclei (%): 14%
  Population Tubulin-Different-Phenotype (%): 11%
  Total Cell Count: 44
Fibroblast [2]; [11]
  Population Apoptotic (%): 46%
  Population Fragmented Nuclei (%): 17%
  Population Healthy Nuclei (%): 51%
  Population Hoechst High Intensity Objects (%): 11%
  Population Membrane Permeable-Phenotype (%): 31%
  Population Mitochondria Different-Phenotype (%): 1%
  Population Mitotic Cells (%): 53%
  Population Normal (%): 88%
  Population Pyknosed Nuclei (%): 32%
  Population Tubulin-Different-Phenotype (%): 29%
  Total Cell Count: 113
Fibroblast [2]; [12]
  Population Apoptotic (%): 50%
  Population Fragmented Nuclei (%): 5%
  Population Healthy Nuclei (%): 91%
  Population Hoechst High Intensity Objects (%): 5%
  Population Membrane Permeable-Phenotype (%): 1%
  Population Mitochondria Different-Phenotype (%): 7%
  Population Mitotic Cells (%): 50%
  Population Normal (%): 95%
  Population Pyknosed Nuclei (%): 3%
  Population Tubulin-Different-Phenotype (%): 15%
  Total Cell Count: 126
Fibroblast [2]; [13]
  Population Apoptotic (%): 64%
  Population Fragmented Nuclei (%): 19%
  Population Healthy Nuclei (%): 57%
  Population Hoechst High Intensity Objects (%): 13%
  Population Membrane Permeable-Phenotype (%): 5%
  Population Mitochondria Different-Phenotype (%): 12%
  Population Mitotic Cells (%): 35%
  Population Normal (%): 86%
  Population Pyknosed Nuclei (%): 23%
  Population Tubulin-Different-Phenotype (%): 58%
  Total Cell Count: 152
Fibroblast [2]; [14]
  Population Apoptotic (%): 44%
  Population Fragmented Nuclei (%): 14%
  Population Healthy Nuclei (%): 58%
  Population Hoechst High Intensity Objects (%): 2%
  Population Membrane Permeable-Phenotype (%): 25%
  Population Mitochondria Different-Phenotype (%): 32%
  Population Mitotic Cells (%): 55%
  Population Normal (%): 97%
  Population Pyknosed Nuclei (%): 26%
  Population Tubulin-Different-Phenotype (%): 22%
  Total Cell Count: 60
Fibroblast [2]; [15]
  Population Apoptotic (%): 52%
  Population Fragmented Nuclei (%): 21%
  Population Healthy Nuclei (%): 58%
  Population Hoechst High Intensity Objects (%): 19%
  Population Membrane Permeable-Phenotype (%): 22%
  Population Mitochondria Different-Phenotype (%): 1%
  Population Mitotic Cells (%): 47%
  Population Normal (%): 80%
  Population Pyknosed Nuclei (%): 20%
  Population Tubulin-Different-Phenotype (%): 31%
  Total Cell Count: 116
Fibroblast [2]; [16]
  Population Apoptotic (%): 33%
  Population Fragmented Nuclei (%): 16%
  Population Healthy Nuclei (%): 80%
  Population Hoechst High Intensity Objects (%): 11%
  Population Membrane Permeable-Phenotype (%): 12%
  Population Mitochondria Different-Phenotype (%): 0%
  Population Mitotic Cells (%): 66%
  Population Normal (%): 88%
  Population Pyknosed Nuclei (%): 3%
  Population Tubulin-Different-Phenotype (%): 35%
  Total Cell Count: 98
Fibroblast [2]; [17]
  Population Apoptotic (%): 77%
  Population Fragmented Nuclei (%): 19%
  Population Healthy Nuclei (%): 64%
  Population Hoechst High Intensity Objects (%): 9%
  Population Membrane Permeable-Phenotype (%): 11%
  Population Mitochondria Different-Phenotype (%): 15%
  Population Mitotic Cells (%): 22%
  Population Normal (%): 90%
  Population Pyknosed Nuclei (%): 16%
  Population Tubulin-Different-Phenotype (%): 44%
  Total Cell Count: 148
Fibroblast [2]; [18]
  Population Apoptotic (%): 25%
  Population Fragmented Nuclei (%): 27%
  Population Healthy Nuclei (%): 68%
  Population Hoechst High Intensity Objects (%): 10%
  Population Membrane Permeable-Phenotype (%): 5%
  Population Mitochondria Different-Phenotype (%): 7%
  Population Mitotic Cells (%): 75%
  Population Normal (%): 89%
  Population Pyknosed Nuclei (%): 3%
  Population Tubulin-Different-Phenotype (%): 52%
  Total Cell Count: 124
HEK-293T; 0 h, replicate number 2, timepoint 0 hours
  Growth Rate: 0
HEK-293T; [3]
  Growth Rate: 0
HEK-293T; [4]
  Growth Rate: 0
HEK-293T; [5]
  Growth Rate: 0
HEK-293T; [6]
  Growth Rate: 0
U2OS; [3]
  Growth Rate: 0
U2OS; [4]
  Growth Rate: 0
U2OS; [5]
  Growth Rate: 0
U2OS; [6]
  Growth Rate: 0
